L major viab: Leishmania major promastigote growth inhibition | Leishmania major promastigotes, resazurin fluorescence viability | inhibition, % at 10 µM | 9% of 200,000 active | AID 1063; in the data active = inhibition above about 50%;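 also: promastigotes grown with compound for 44 hours at 28 °C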
WT yeast gro inh: growth inhibition of WT yeast, mitochondrial fusion screen; mitochondrial fusion phenotypic screen, WT strain; inhibition, % at 10 µM; 2.1% of 190,000 active; in the data active = inhibition above about 58%; tested in S. cerevisiae
ABCG2 inh: human ABCG2 inhibition, ABCB1 as counter-screen. Q9UNQ0. inhibition, % at 6.6 µM. IgMXP3 cells, JC-1 efflux, flow cytometry. 0.1% of 190,000 active;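 active = inhibition above 80%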;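 also: 0% = DMSO and 100% = nicardipine control wells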
Target sequence (Q9UNQ0 whole entry, looked up): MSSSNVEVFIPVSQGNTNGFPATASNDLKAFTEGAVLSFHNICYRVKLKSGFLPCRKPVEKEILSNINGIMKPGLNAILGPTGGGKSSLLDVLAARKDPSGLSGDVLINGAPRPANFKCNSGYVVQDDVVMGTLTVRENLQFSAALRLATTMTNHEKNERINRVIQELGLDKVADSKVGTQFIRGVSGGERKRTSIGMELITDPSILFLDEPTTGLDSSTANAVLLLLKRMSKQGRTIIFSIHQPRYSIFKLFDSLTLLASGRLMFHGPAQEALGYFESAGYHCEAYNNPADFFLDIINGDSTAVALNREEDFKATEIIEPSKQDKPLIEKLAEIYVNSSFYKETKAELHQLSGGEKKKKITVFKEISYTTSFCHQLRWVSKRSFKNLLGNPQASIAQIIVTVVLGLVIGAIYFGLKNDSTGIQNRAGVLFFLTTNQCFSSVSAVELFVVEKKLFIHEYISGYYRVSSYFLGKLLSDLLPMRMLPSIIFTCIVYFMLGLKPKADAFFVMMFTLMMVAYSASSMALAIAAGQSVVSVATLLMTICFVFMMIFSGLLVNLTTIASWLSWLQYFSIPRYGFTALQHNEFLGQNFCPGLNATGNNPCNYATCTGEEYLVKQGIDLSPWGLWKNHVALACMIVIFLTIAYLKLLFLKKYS
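Assay system – ABCG2 IgMXP3 and barcoded ABCB1 CCRF-Adr cell mix · Input – 3 million cells/mL in well · Reagent – JC-1 fluorescent substrate · Compound – single test compound dose, 6.6 µM final · Timing – 10 min exposure at 25 °C with rotation, no wash · Detection – flow cytometry of retained JC-1 fluorescence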
RAM network inh: inhibitors of the yeast RAM network; 1.8% of 190,000 active; inhibition, % at 50 µM; S. cerevisiae dse1pr::URA3 reporter, 5-FOA growth OD615, 2 d; analog-sensitive cbk1-as2 kinase mutant strain; AID 868;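 active = inhibition above a set limit, 3 SD over mean compound inhibition, cut at about 8.4% in these data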;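 also: 0% = DMSO-only wells with no growth and 100% = 10 µM 1-NA-PP1 full growth; inhibition rescues growth on 5-FOA so higher OD means more RAM inhibition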
ABCB1 inh: human ABCB1 inhibition, ABCG2 as counter-screen. P08183. CCRF-Adr cells, JC-1 efflux, flow cytometry. inhibition, % at 6.6 µM. 0.067% of 190,000 active. AID 1326; in the data active = inhibition above about 40%;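 also: 0% = vehicle and 100% = reference inhibitor; higher value means more JC-1 retained so stronger ABCB1 efflux block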
* = called active by the depositor. The list is not random: actives were taken first. Their share in the collection is about 12%.

Screening Cc1ccc(C2(CCNCc3ccc(N(C)C)cc3)CCOC(C(C)C)C2)cc1 (stereo not drawn) returned L major viab 100.0*, WT yeast gro inh 35.3, ABCG2 inh 7.0, RAM network inh 0.2 and ABCB1 inh 2.2.
For CCNc1sc(C(=O)OCC)c(N)c1C#N the results were L major viab -4.7, WT yeast gro inh -7.4, ABCG2 inh 1.1, RAM network inh 1.1 and ABCB1 inh 0.1.
`COc1ccc(CNC(=O)C2(C)Cc3ccccc3C(=O)O2)cc1` (stereo not drawn) gave L major viab 0.8, WT yeast gro inh -3.7, ABCG2 inh -2.3, RAM network inh -0.8 and ABCB1 inh 0.0.
Screening COc1ccccc1Nc1ncnc2ccc(C)cc12 returned L major viab 70.7*, WT yeast gro inh -8.4, ABCG2 inh 4.5, RAM network inh 2.5 and ABCB1 inh -0.5.
For COc1ccc(-c2nc3c(-c4ccc(F)cc4)cnn3cc2C)cc1F the results were L major viab -4.4, WT yeast gro inh 5.7, ABCG2 inh 2.5, RAM network inh 3.7 and ABCB1 inh 2.1.
COCCNC(=O)c1ccccc1NC(=O)c1ccccc1N(C)S(=O)(=O)c1ccccc1 was read as L major viab -0.2, WT yeast gro inh 5.6, ABCG2 inh 1.2, RAM network inh 1.8 and ABCB1 inh 0.5.
For CCOC(=O)C1(CCCc2ccccc2)CCN(C(=O)c2cnc(C)cn2)CC1 the results were L major viab 0.7, WT yeast gro inh 5.6, ABCG2 inh 0.8, RAM network inh 0.9 and ABCB1 inh 0.2.
Screening CCOC(=O)C(C)Oc1c(C(=O)OC)sc2ncccc12 (stereo not drawn) returned L major viab -3.4, WT yeast gro inh -2.4, ABCG2 inh 1.6, RAM network inh -0.3 and ABCB1 inh 0.7.
CC(=O)c1c(C)[nH]c(C(=O)NC(C)c2ccccc2)c1C (stereo not drawn) was read as L major viab -0.1, WT yeast gro inh 19.2, ABCG2 inh 8.4, RAM network inh 0.9 and ABCB1 inh 1.4.
For Cc1ccc(S(=O)(=O)N2CCN(CC(=O)Nc3ccc4c(c3)CCC4)CC2)cc1C the results were L major viab 5.0, WT yeast gro inh 33.3, ABCG2 inh 4.3, RAM network inh 3.0 and ABCB1 inh 1.4.
Cc1ccccc1Nc1nnc(SCC(=O)Nc2ccccc2[N+](=O)[O-])s1 was read as L major viab -4.7, WT yeast gro inh 17.6, ABCG2 inh 4.5, RAM network inh 8.7* and ABCB1 inh 0.5.
`COc1ccc(NC(=O)NCCC2=CCCCC2)cc1` gave L major viab 1.7, WT yeast gro inh -2.4, ABCG2 inh 2.9, RAM network inh 2.4 and ABCB1 inh 0.2.
COC(=O)c1ccc(NC(=O)Cc2ccc(F)cc2)cc1 was read as L major viab 67.9*, WT yeast gro inh -0.3, ABCG2 inh 3.5, RAM network inh 0.4 and ABCB1 inh 0.1.
For O=C(NCCc1ccccc1)c1ccc(-c2ccccc2Cl)o1 the results were L major viab -0.1, WT yeast gro inh 38.9, ABCG2 inh -1.2, RAM network inh 8.6* and ABCB1 inh 0.0.
O=C(COC(=O)c1cc(=O)[nH]c2ccc(Br)cc12)c1ccccc1 was read as L major viab 7.3, WT yeast gro inh 6.1, ABCG2 inh 0.2, RAM network inh 4.5 and ABCB1 inh 0.0.
`CCn1c(=O)c([N+](=O)[O-])c(Cl)c2ccccc21` gave L major viab -2.5, WT yeast gro inh 62.1*, ABCG2 inh 8.7, RAM network inh 1.1 and ABCB1 inh 1.0.
Screening O=S(=O)(NCc1ccccc1)NCc1cccc(C(F)(F)F)c1 returned L major viab -1.7, WT yeast gro inh -8.7, ABCG2 inh 1.9, RAM network inh 1.7 and ABCB1 inh 1.3.
`O=[N+]([O-])c1ccccc1N/N=C/c1c[nH]c2ccccc12` gave L major viab 1.1, WT yeast gro inh -1.3, ABCG2 inh 1.9, RAM network inh 2.4 and ABCB1 inh 0.2.
O=C(NCc1ccccc1)c1cccc(NS(=O)(=O)c2cccc3cccnc23)c1 was read as L major viab 54.0*, WT yeast gro inh -10.2, ABCG2 inh 14.3, RAM network inh 1.3 and ABCB1 inh 1.3.
For Cc1ccccc1C1CCCN(Cc2nc(CC3CC3)no2)C1 (stereo not drawn) the results were L major viab 0.6, WT yeast gro inh -0.7, ABCG2 inh -2.3, RAM network inh -0.2 and ABCB1 inh 0.3.
`CCSc1nc(-c2cccnc2)ccc1C#N` gave L major viab 76.5*, WT yeast gro inh -1.9, ABCG2 inh 19.9, RAM network inh 0.1 and ABCB1 inh 0.2.
Screening FC(F)(F)c1ccc(CSc2nccn2-c2ccccc2)cc1 returned L major viab -3.6, WT yeast gro inh 62.9*, ABCG2 inh 3.0, RAM network inh 0.5 and ABCB1 inh 0.4.
COc1ccccc1/C=C1\SC(=S)N(CCC(=O)NC2=NCCS2)C1=O was read as L major viab 51.6*, WT yeast gro inh 2.6, ABCG2 inh 10.1, RAM network inh 5.2 and ABCB1 inh -0.1.
CCSC(=S)Nc1c(C)n(C)n(-c2ccccc2)c1=O was read as L major viab 9.7, WT yeast gro inh 2.6, ABCG2 inh 9.6, RAM network inh 0.4 and ABCB1 inh 0.7.
Screening CCN1CCN(Cc2cccc(Oc3ccc(Cl)cc3)c2)CC1 returned L major viab 95.8*, WT yeast gro inh 17.7, ABCG2 inh 2.1, RAM network inh 1.8 and ABCB1 inh 1.5.
For COc1cccc(C(=O)CSc2nnnn2C2CCCCC2)c1 the results were L major viab -6.5, WT yeast gro inh -13.8, ABCG2 inh 3.3, RAM network inh 1.4 and ABCB1 inh 0.3.
CCc1ccc(Nc2cnn(-c3nc4ccccc4s3)c(=O)c2Cl)cc1 was read as L major viab 65.3*, WT yeast gro inh 62.8*, ABCG2 inh 6.3, RAM network inh 0.7 and ABCB1 inh 2.1.
`O=C(/C=C/c1ccccc1)c1ccc(NC2=NCCCS2)cc1` gave L major viab 100.2*, WT yeast gro inh 56.6, ABCG2 inh 17.5, RAM network inh 2.6 and ABCB1 inh 0.7.
CCOc1ccc(/C=N/NC(=O)c2c(-c3ccccc3)noc2C)cc1 was read as L major viab 13.5, WT yeast gro inh -9.2, ABCG2 inh 8.1, RAM network inh 10.9* and ABCB1 inh 0.5.
`O=C(Nc1ccccn1)C(=O)N1CCCCC1` gave L major viab -1.7, WT yeast gro inh -11.0, ABCG2 inh 2.2, RAM network inh 0.2 and ABCB1 inh 0.6.

High-throughput results (PubChem)
